{"data": "Assay results pooled from the literature", "observed": "cell growth or viability", "note": "Protocols differ between the studies behind these lines. pIC50: −log10 of the molar value."}
{"Structure (SMILES)": "CC[C@H](C)[C@H](N)C(=O)O[C@]1(CC)C(=O)OCc2c1cc1n(c2=O)Cc2cc3cc4c(cc3nc2-1)OCO4", "cell line": "HCT-116", "method": "MTT", "quantity": "pIC50", "result": 7.19}
{"Structure (SMILES)": "COc1cc2c(c3c1C(=O)C[C@@H](c1ccccc1)O3)[C@H]1[C@@H](O2)OC(C)(C)[C@@H]1OC(C)=O", "cell line": "Raji", "method": "MTS", "time": "72 h", "quantity": "pIC50", "result": "< 5.00"}
{"Structure (SMILES)": "CC1=C(O)C(=O)C=C2C1=CC=C1[C@@]2(C)CC[C@@]2(C)[C@@H]3C[C@](C)(C(=O)O)CC[C@]3(C)CC[C@]12C", "cell line": "AGS", "method": "MTT", "time": "48 h", "quantity": "pIC50", "result": 6.41}
{"Structure (SMILES)": "N.N.[Cl][Pt][Cl]", "cell line": "HCT-116", "time": "24 h", "quantity": "pIC50", "result": 4.45}
{"Structure (SMILES)": "Cc1c(Cc2cccc(N(C)S(=O)(=O)CCCNCCCC(=O)N3CCN(c4ccc(Nc5c(C(N)=O)cnc6ccc(-c7cnc8ccccc8c7)cc56)cc4C(F)(F)F)CC3)c2)c(=O)oc2cc(OC(=O)N(C)C)ccc12", "cell line": "HCT-116", "method": "CCK-8", "quantity": "GI50", "result": "5470 nM"}
{"Structure (SMILES)": "CCCc1cc(=O)n2nc(NCc3c(F)cc(Cl)cc3F)c(C#N)c2[nH]1", "cell line": "U-87 MG", "method": "ATP luminescence", "time": "72 h", "quantity": "pIC50", "result": "< 4.30"}
{"Structure (SMILES)": "Cc1ccc2c(CNCC3(N4CCCC4)COC3)c[nH]c2c1", "cell line": "U-87 MG", "tested at": "30 µM", "time": "48 h", "quantity": "viability", "result": "27.6%"}
{"Structure (SMILES)": "C=CC(=O)Nc1cc(Nc2nccc(-c3cn(C)c4ccccc34)n2)c(OC)cc1N(C)CCN(C)C", "cell line": "PC-9", "time": "72 h", "quantity": "pIC50", "result": 8.10}
{"Structure (SMILES)": "CC[C@@]1(OC(=O)CN)C(=O)OCc2c1cc1n(c2=O)Cc2cc3cc4c(cc3nc2-1)OCO4", "cell line": "HCT-116", "method": "MTT", "quantity": "pIC50", "result": 7.60}
{"Structure (SMILES)": "CN[C@@H]1C[C@H]2O[C@@](C)([C@@H]1OC)n1c3ccccc3c3c4c(c5c6ccccc6n2c5c31)C(=O)NC4", "cell line": "SHP77", "method": "MTT", "quantity": "pIC50", "result": 7.80}
{"Structure (SMILES)": "Cc1cc(N(CCO)CCO)ccc1C=O", "cell line": "SN12K1", "quantity": "IC50", "result": "> 10 µg/mL"}
{"Structure (SMILES)": "CC(C)C[C@@H]1NC(=O)[C@H](Cc2ccccc2)NC(=O)[C@H](CCCCN)NC(=O)[C@H](CC(C)C)NC(=O)[C@H](C(C)C)NC1=O", "cell line": "HCT-116", "method": "thymidine uptake", "tested at": "10 µM", "time": "72 h", "quantity": "inhibition", "result": "0%"}
{"Structure (SMILES)": "CC[C@@]1(OC(=O)[C@@H]2CCCN2)C(=O)OCc2c1cc1n(c2=O)Cc2cc3cc4c(cc3nc2-1)OCO4", "cell line": "HCT-116", "method": "MTT", "quantity": "pIC50", "result": 6.90}
{"Structure (SMILES)": "COc1cccc2c1C(=O)c1c(O)c3c(c(O)c1C2=O)C[C@@](O)(C(=O)CO)C[C@@H]3O[C@H]1C[C@H](N)[C@H](O)[C@H](C)O1", "cell line": "SK-OV-3", "time": "48 h", "quantity": "IC50", "result": "1.2 µg/mL"}
